# Source: ChEMBL document CHEMBL5058577, “EUbOPEN Chemogenomics Library 2 (Multiplex)” (2022)
# Tested on: HEK-293T
# Assay: Multiplex assay against HEK293T
# Type: toxicity, cell-based
# Conditions: human
# Outline: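 Live cells were stained at seeding with Hoechst33342, BioTracker Green Microtubule Cytoskeleton Dye, MitoTracker Red and Annexin V Alexa Fluor 680. Following compound addition, they were imaged on a CQ1 microscope at 37°C and 5% CO2 and gated by CellPathfinder machine learning into Hoechst high-intensity objects or normal cells, with normal cells split into healthy, pyknosed or fragmented nuclei and pyknosed cells into mitotic or apoptotic. Tubulin, mitochondrial-mass and membrane-permeability phenotypes are per cents of healthy-nucleus cells.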
# [1] = 12 h, 1 µM, compound concentration 1 uM, replicate 1
# [2] = 12 h, 1 µM, compound concentration 1 uM, replicate 2
# [3] = 12 h, 10 µM, compound concentration 10 uM, replicate 1
# [4] = 12 h, 10 µM, compound concentration 10 uM, replicate 2
# [5] = 24 h, 1 µM, compound concentration 1 uM, replicate 1
# [6] = 24 h, 1 µM, compound concentration 1 uM, replicate 2
# [7] = 24 h, 10 µM, compound concentration 10 uM, replicate 1
# [8] = 24 h, 10 µM, compound concentration 10 uM, replicate 2
# [9] = 48 h, 1 µM, compound concentration 1 uM, replicate 1
# [10] = 48 h, 1 µM, compound concentration 1 uM, replicate 2
# [11] = 48 h, 10 µM, compound concentration 10 uM, replicate 1
# [12] = 48 h, 10 µM, compound concentration 10 uM, replicate 2
compound,measurement,setting,value
CN(C)C(=O)Cn1cc(-c2ccc(-c3cncc4ccccc34)cc2)cn1,Population Apoptotic (%),[1],52%
same,Population Fragmented Nuclei (%),[1],5%
same,Population Healthy Nuclei (%),[1],81%
same,Population Hoechst High Intensity Objects (%),[1],7%
same,Population Membrane Permeable-Phenotype (%),[1],0%
same,Population Mitochondria Different-Phenotype (%),[1],50%
same,Population Mitotic Cells (%),[1],47%
same,Population Normal (%),[1],92%
same,Population Pyknosed Nuclei (%),[1],12%
same,Population Tubulin-Different-Phenotype (%),[1],35%
same,Total Cell Count,[1],411
same,Population Apoptotic (%),[2],40%
same,Population Fragmented Nuclei (%),[2],4%
same,Population Healthy Nuclei (%),[2],80%
same,Population Hoechst High Intensity Objects (%),[2],2%
same,Population Mitochondria Different-Phenotype (%),[2],58%
same,Population Mitotic Cells (%),[2],59%
same,Population Normal (%),[2],97%
same,Population Pyknosed Nuclei (%),[2],14%
same,Population Tubulin-Different-Phenotype (%),[2],23%
same,Total Cell Count,[2],337
same,Population Apoptotic (%),[3],48%
same,Population Fragmented Nuclei (%),[3],8%
same,Population Healthy Nuclei (%),[3],73%
same,Population Hoechst High Intensity Objects (%),[3],6%
same,Population Membrane Permeable-Phenotype (%),[3],0%
same,Population Mitochondria Different-Phenotype (%),[3],65%
same,Population Mitotic Cells (%),[3],51%
same,Population Normal (%),[3],93%
same,Population Pyknosed Nuclei (%),[3],17%
same,Population Tubulin-Different-Phenotype (%),[3],47%
same,Total Cell Count,[3],264
same,Population Apoptotic (%),[4],69%
same,Population Healthy Nuclei (%),[4],76%
same,Population Hoechst High Intensity Objects (%),[4],19%
same,Population Mitochondria Different-Phenotype (%),[4],69%
same,Population Mitotic Cells (%),[4],30%
same,Population Normal (%),[4],80%
same,Population Pyknosed Nuclei (%),[4],15%
same,Population Tubulin-Different-Phenotype (%),[4],43%
same,Total Cell Count,[4],321
same,Population Apoptotic (%),[5],47%
same,Population Fragmented Nuclei (%),[5],10%
same,Population Healthy Nuclei (%),[5],79%
same,Population Hoechst High Intensity Objects (%),[5],6%
same,Population Membrane Permeable-Phenotype (%),[5],0%
same,Population Mitochondria Different-Phenotype (%),[5],38%
same,Population Mitotic Cells (%),[5],52%
same,Population Normal (%),[5],93%
same,Population Pyknosed Nuclei (%),[5],10%
same,Population Tubulin-Different-Phenotype (%),[5],24%
same,Total Cell Count,[5],498
same,Population Apoptotic (%),[6],40%
same,Population Fragmented Nuclei (%),[6],6%
same,Population Healthy Nuclei (%),[6],82%
same,Population Hoechst High Intensity Objects (%),[6],7%
same,Population Mitochondria Different-Phenotype (%),[6],45%
same,Population Mitotic Cells (%),[6],60%
same,Population Normal (%),[6],92%
same,Population Tubulin-Different-Phenotype (%),[6],23%
same,Total Cell Count,[6],355
same,Population Apoptotic (%),[7],48%
same,Population Fragmented Nuclei (%),[7],9%
same,Population Healthy Nuclei (%),[7],75%
same,Population Hoechst High Intensity Objects (%),[7],6%
same,Population Membrane Permeable-Phenotype (%),[7],0%
same,Population Mitochondria Different-Phenotype (%),[7],65%
same,Population Mitotic Cells (%),[7],51%
same,Population Normal (%),[7],93%
same,Population Pyknosed Nuclei (%),[7],14%
same,Population Tubulin-Different-Phenotype (%),[7],44%
same,Total Cell Count,[7],283
same,Population Apoptotic (%),[8],45%
same,Population Fragmented Nuclei (%),[8],10%
same,Population Hoechst High Intensity Objects (%),[8],14%
same,Population Mitochondria Different-Phenotype (%),[8],53%
same,Population Mitotic Cells (%),[8],54%
same,Population Normal (%),[8],85%
same,Population Pyknosed Nuclei (%),[8],13%
same,Population Tubulin-Different-Phenotype (%),[8],30%
same,Total Cell Count,[8],362
same,Population Apoptotic (%),[9],35%
same,Population Fragmented Nuclei (%),[9],19%
same,Population Healthy Nuclei (%),[9],74%
same,Population Hoechst High Intensity Objects (%),[9],8%
same,Population Membrane Permeable-Phenotype (%),[9],1%
same,Population Mitochondria Different-Phenotype (%),[9],40%
same,Population Mitotic Cells (%),[9],64%
same,Population Normal (%),[9],91%
same,Population Pyknosed Nuclei (%),[9],6%
same,Population Tubulin-Different-Phenotype (%),[9],25%
same,Total Cell Count,[9],554
same,Population Apoptotic (%),[10],60%
same,Population Fragmented Nuclei (%),[10],11%
same,Population Healthy Nuclei (%),[10],82%
same,Population Hoechst High Intensity Objects (%),[10],5%
same,Population Membrane Permeable-Phenotype (%),[10],0%
same,Population Mitochondria Different-Phenotype (%),[10],32%
same,Population Mitotic Cells (%),[10],39%
same,Population Normal (%),[10],94%
same,Population Pyknosed Nuclei (%),[10],5%
same,Population Tubulin-Different-Phenotype (%),[10],17%
same,Total Cell Count,[10],430
same,Population Apoptotic (%),[11],66%
same,Population Fragmented Nuclei (%),[11],23%
same,Population Healthy Nuclei (%),[11],63%
same,Population Hoechst High Intensity Objects (%),[11],11%
same,Population Membrane Permeable-Phenotype (%),[11],0%
same,Population Mitochondria Different-Phenotype (%),[11],56%
same,Population Mitotic Cells (%),[11],33%
same,Population Normal (%),[11],88%
same,Population Pyknosed Nuclei (%),[11],12%
same,Population Tubulin-Different-Phenotype (%),[11],30%
same,Total Cell Count,[11],379
same,Population Apoptotic (%),[12],59%
same,Population Healthy Nuclei (%),[12],70%
same,Population Hoechst High Intensity Objects (%),[12],8%
same,Population Mitochondria Different-Phenotype (%),[12],43%
same,Population Mitotic Cells (%),[12],40%
same,Population Normal (%),[12],91%
same,Population Pyknosed Nuclei (%),[12],6%
same,Population Tubulin-Different-Phenotype (%),[12],23%
same,Total Cell Count,[12],429
